These results are taken from the EternaBench riboswitch data.

The series has as its system MS2 coat protein. Nature of the series: apparent Kd, MS2 coat protein; higher = weaker binding; RNA-MaP array; FMN 200 µM where present. A digest of the protocol: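 Two titrations, one without ligand and one with constant ligand, were run with SNAP-549-labelled MS2 coat protein from 0.7 or 1.5 nM, doubling to 3 µM. The targets were designs transcribed by stalled E. coli RNA polymerase on Illumina sequencing-chip clusters, in 100 mM Tris-HCl pH 7.5, 80 mM KCl, 4 mM MgCl2, BSA, DTT, yeast tRNA and Tween-20. The apparent Kd is the median of filtered per-cluster binding-curve fits, with green signal normalised to red-channel RNA signal and control-cluster median Fmax.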

[1] abbreviates: designed as: ON switch for flavin mononucleotide, no ligand.
Where [2] appears, read: ligand present: flavin mononucleotide, designed as: ON switch for flavin mononucleotide.
Setting [3] is: designed as: OFF switch for flavin mononucleotide, no ligand.
Setting [4] is: ligand present: flavin mononucleotide, designed as: OFF switch for flavin mononucleotide.

The term apparent Kd denotes the concentration giving half-maximal binding under the conditions of the assay. For “AUGGAUACCACAGGAUAUACCUGGAAUAUCCAGGUAGAAGGGUGGUCCAUCCUAUGUAAAUACAUGAGGAUCACCCAUGUGUCC”, the “apparent Kd” value under setting [1] came to 256 nM and the “apparent Kd” value under setting [2] came to 244 nM. Taken in the same sequence, the figures for “GCUGUGGCAUGAGGAUAUGGUCACCUUUGGUGACCAGAAGGCAUGUCAAUAGACAUGAGGAUCACCCAUGUAGUUAACACAGCA” were 561 nM and 42.4 nM. Consider “UUAAUGACUGUGAGGAUAUCGGAUAGAUAGAUAUUCGAGAAGGUACAUGAGGAUCACCCAUGUGUGAUUAGAGA”, for which the “apparent Kd” value runs as follows: under setting [3], 245 nM; under setting [4], 291 nM. For “AAAUCCGCUGAGGAUAUUAUGAGUGAGAGCUCAUGAGAAGGCGGUACAUGAGGAUCACCCAUGUCUAUGGGCAA” the same measures were 419 nM and 292 nM. With “UUUCAGUCAGGAUAUCGUUAAUUUAAUUGUUUGUAUUAGUUCGAGAAGGGACAUGAGGAUCACCCAUGUACUUU”, the “apparent Kd” value is, setting by setting: under setting [3], 24.3 nM; under setting [4], 25.5 nM. In the case of “UGCAUGGUAGGAUAUACGGAACAUUAGGGUUUGUUAUGUAGACAUGAGGAUCACCCAUGUAGAAGGGCCGUGCU”, the “apparent Kd” value stood at 37.9 nM under setting [3] and 60.8 nM under setting [4]. As to “UAAGUUGAGGAGAAGGGAGCACAUGAGGAUCACCCAUGUGGUUCUUUGUGCUCAGGAUAUCCAUGGAGCGCCGACGCGUUCCCG”, the “apparent Kd” value was 89.2 nM under setting [3] and 15.6 nM under setting [4]. On to “GUAGAGUCAGGAUAUACAAGAUCGAAAGAUCGAAGAUCCAUACAUGAGGAUCACCCAUGUAGAAGGGACUCUAC”, for which the “apparent Kd” value by setting is: under setting [3], 17.1 nM; under setting [4], 35.8 nM. Take “UAUGUGUCAGGAUAUUGUUAAUUUAGUUGUUUGUAUUAGUUCGAGAAGGGACAUGAGGAUCACCCAUGUUGUUU”: the “apparent Kd” value under setting [3] stood at 31.9 nM.

As for “GCAAGUACGAGAGGAUAUUGACAUGAGGAUCACCCAUGUAUUUGGGAGUGUUCACUGAAUUCUUACGAGAAGGCUCGUACAUGC”, the “apparent Kd” value is, setting by setting: under setting [3], 246 nM; under setting [4], 232 nM.

As for “AUCAGCUCGUCAGGAUAUACGUCACUGCGUCAGCAGUGUGGUAAGAUCACAUGAGGAUCACCCAUGUAGAAGGGACGAGCUAAU”, the “apparent Kd” value under setting [3] was 13.7 nM and the “apparent Kd” value under setting [4] was found to be 334 nM. As for “UUUAUUUAGGCAGGAUAUACAUGUAUAUAUAUUUUUUUAUAUAUUAUUACAUGAGGAUCACCCAUGUAGAAGGGCCUUAUUAUA”, the “apparent Kd” value worked out at 75.6 nM under setting [3] and 89.1 nM under setting [4]. For “CAGUACUGAGGAUAUACAUGAGGAUCACCCAUGUGUUCCAGCUAGGAAACUAGCAAGAGUAGAAGGCAGUACUG” the same measures were 23.7 nM and 459 nM.

Turning to “GAAAAACAUGAGGAUCACCCAUGUAGAAAUAUGGGAGGAUAUACAAAGACGAAAGUCAAAGUAGAAGGCCUAAAAG”, the “apparent Kd” value was 125 nM under setting [1] and 31 nM under setting [2]. Taken in the same sequence, the figures for “UAAAUUCGAAACAUGAGGAUCACCCAUGUGUUGUGGUUUAUAUAGGAUAUGUGGAUACUUUUUUGACAGAAGGAUGAUGGUACU” were 13.2 nM and 10.9 nM. “AUAUAUAUAUCAGGAUAUGGACAGGCCUGUUCGUAUUGAGACAGUAACAUGAGGAUCACCCAUGUCCAGAAGGGAUAUAUAUAU”: the “apparent Kd” value came to 93.2 nM under setting [3] and 55.1 nM under setting [4]. With “CUAGCUAUCGGAGGAUAUUCAUACCGGAAACGGACAUGAGGAUCACCCAUGUGCCGAAAGGCUUGGGAGAAGGCCGAUAGCUAG”, the “apparent Kd” value came out at 272 nM under setting [1] and 20.6 nM under setting [2]. For “UGCGGUUGAGGAUAUACGUAGAAAUAGAUUCAUGUAAAACUACAUGAGGAUCACCCAUGUAGAAGGCAAUCGCU”, the “apparent Kd” value under setting [3] stood at 25.7 nM and the “apparent Kd” value under setting [4] is 217 nM. In the case of “CCUCUACAUGAGGAUCACCCAUGUGAGGAUAUCUCGGAAAAGCCACUUAAGGUACUCCAGAGAAGGCACGUGUA”, the “apparent Kd” value came out at 14.6 nM under setting [3] and 23.7 nM under setting [4]. Consider “UUUUUUUAAUAGAAGGAGGACUUCAUGAGGAUCACCCAUGUGUUAGUACUUAGGAUAUGUAAUAACAUGAGGAUCACCCAUGUC”, for which the “apparent Kd” value came out at 51.9 nM under setting [1] and 48.7 nM under setting [2].

In the case of “GUAGCAUGCAGCGAGGAUAUUCAUAUUAAAACAUGAGGAUCACCCAUGUAGGCCAAAAGGCCUUGGGAGAAGGCGCACAUGCUAC”, the “apparent Kd” value reads like this: under setting [1], 777 nM; under setting [2], 43.2 nM. As for “GAUAGAGAGCAGGAUAUCUUGGAUAAGUAUUGUAGAGAAGGGCUCACAUGAGGAUCACCCAUGUGGUCCUAGAU”, the “apparent Kd” value under setting [3] came to 14.2 nM and the “apparent Kd” value under setting [4] was found to be 34.2 nM. Taken in the same sequence, the figures for “CUGGUGUGAGGAUAUCAAAGACCUCGGGAAAGAACCGAGAAUGAGAAGGCACAUGAGGAUCACCCAUGUAACAA” were 18.2 nM and 30.7 nM. Taken in the same sequence, the figures for “AUAAUGAGAGGAUAUACAUGAGGAUCACCCAUGUUAUUAUCACGUCGUGCUCCAUUACGUAGAAGGCUCAUUUA” were 22 nM and 84.1 nM. For the sequence “AGUUGGCGAGGAUAUACAUGAGGAUCACCCAUGUGAAAUCGAGAAAAAAUAGGGAAAAGUAGAAGGCGCAGACA”, the “apparent Kd” value runs as follows: under setting [3], 10.3 nM; under setting [4], 12.1 nM. With “UGCCAUUACAUGAGGAUCACCCAUGUUCGCUAUGCGGGCUCGCAGGAUAUCCUCGCAGAUAAAGAGGAGAAGGGUGAUCCCGAC”, the “apparent Kd” value reads like this: under setting [1], 48 nM; under setting [2], 28.9 nM. For “CUGGUUGUCGUAGGAUAUGUAGGAUAUUCCUACAUGAGGAUCACCCAUGUUCGCAUGGAAGAAGGACAGAAGGACGAUGACCAC” the same measures were 930 nM and 23.2 nM.

On to “AGAGUGUGAGGAUAUAUGGUAAAAGUGAAGAGAGAGGAGGAGUAGAAGGUACAUGAGGAUCACCCAUGUUUGGA”, for which the “apparent Kd” value reads like this: under setting [3], 42.8 nM; under setting [4], 36.7 nM. Taken in the same sequence, the figures for “AGGUGACAUGAGGAUCACCCAUGUCAGGAUAUAUACACUGCCGGCGUGACGCCGGCAGAUAGAAGGGACAAAAU” were 15.9 nM and 18.4 nM.

As for “UUAUAUAGUGUGAGGAUAUGCUGGUCCUUGGAUCAGCAGAAGGCACAUGAGGAUCACCCAUGUAAUAUAUUAUU”, the “apparent Kd” value under setting [3] was determined as 67.1 nM and the “apparent Kd” value under setting [4] was 156 nM.

For the sequence “AUACCACGAGGAUAUCGUCUAUUCCACAUGAGGAUCACCCAUGUUAUCCAUGUUUCGUUUCGAGAAGGCGUGUUUU”, the “apparent Kd” value under setting [3] worked out at 59.3 nM and the “apparent Kd” value under setting [4] amounted to 41.5 nM. Regarding “GCAUGUAUAUAAGGAUAUGCAUCACUGAGAAAUUUAGUGAGGAAGAUCACAUGAGGAUCACCCAUGUAGAAGGUAUAUACGUGC”, the “apparent Kd” value is, setting by setting: under setting [3], 8.23 nM; under setting [4], 53.2 nM.

Consider “UUAUUUAUGUAAGGAUAUCGAUUAUAUACACAUCCUACAUGAGGAUCACCCAUGUUUUAUUUUUUCGAGAAGGUACAUUGUCGG”, for which the “apparent Kd” value under setting [1] was 51.7 nM and the “apparent Kd” value under setting [2] worked out at 47.4 nM. For the sequence “GUUCUUCCUGUGAGGAUAUCCAUGUUUCGGUUUGUGGAGAAGGUACAUGAGGAUCACCCAUGUCACCCGCGUUU”, the “apparent Kd” value came to 14.1 nM under setting [3] and 15.8 nM under setting [4].

For the sequence “UUUUAGAGAGGAUAUACAUUUUUUUAUUUAUUUAUAAUAUUACAUGAGGAUCACCCAUGUAGAAGGCUCAUUUU”, the “apparent Kd” value was determined as 28.8 nM under setting [3] and 22 nM under setting [4]. Taken in the same sequence, the figures for “GGAAGAGUAGGAUAUACAUGAGGAUCACCCAUGUCCUGGAGAAGCAAUUCGAUAUCCUGUAGAAGGACUAAUCU” were 40 nM and 36.1 nM.

Turning to “AUAUUAUUGAUCCAUUUUUUCAACAUGAGGAUCACCCAUGUGCAGGAUAUCGUGUGUUUUAUCAACGAGAAGGGCAAAUUCAUU”, the “apparent Kd” value under setting [3] came to 94.2 nM and the “apparent Kd” value under setting [4] was determined as 215 nM. Taken in the same sequence, the figures for “CGCACUUAUAGAGGAUAUGUUAAACAUGAGGAUCACCCAUGUGAUUUAGUAUCAAUAUUAGUGAAACAGAAGGCUAUUAGUGCG” were 13.3 nM and 12.9 nM. For “GGAGCACACAUUAACAUGAGGAUCACCCAUGUCAAAAGACAUGAGGAUAUGGAUCCGAAAAGGAUCCAGAAGGCAUGGCGCUCC”, the “apparent Kd” value runs as follows: under setting [1], 103 nM; under setting [2], 9.9 nM. Turning to “UGUCGGUGCAGAGGAUAUUACAUGAGGAUCACCCAUGUAUGAACCAAUAGCUGGAAACAGCAAUGUAAGAAGGCUGCUCCGACA”, the “apparent Kd” value is 11.8 nM under setting [3] and 168 nM under setting [4]. “CGCACACAUGAGGAUCACCCAUGUGAGGAUAUCAUGCUUCGUAGUAAACUACGAAGUGUGAGAAGGCACAUGUC”: the “apparent Kd” value was 31.2 nM under setting [3] and 102 nM under setting [4]. Taken in the same sequence, the figures for “AAAGUUUAAGCAGGAUAUCGACCAUUCCUUGAUGCUUCAUUGGUGCACAUGAGGAUCACCCAUGUCGAGAAGGGCUAUGAAGCU” were 15.6 nM and 47.4 nM.

On to “UGGUUAUAUGAAGGAUAUACUUAACAUGAGGAUCACCCAUGUGGUGUUGUGAGUGAGUGAGUUUAGUAGAAGGUCAAUUCUUUU”, for which the “apparent Kd” value is, setting by setting: under setting [3], 176 nM; under setting [4], 197 nM.

As to “AUGCCAAAAGGAGGAUAUGGAGCCUUAUUGGCUCCAGAAGGCUUGACAUGAGGAUCACCCAUGUGGCAGUGGUCUAAUGACCAC”, the “apparent Kd” value under setting [1] was 18.5 nM and the “apparent Kd” value under setting [2] came to 15.1 nM. “GUAGAACAUGAGGAUCACCCAUGUGAAGACGCAUGAGGAUAUAUACGUAAAUAGCAUACGAUAGAAGGCAUGAUAA”: the “apparent Kd” value under setting [1] worked out at 51.8 nM and the “apparent Kd” value under setting [2] stood at 26.8 nM. For “GCCAUCGCAUGAGGAUAUGCUCCCGUUUCGGGAGCAGAAGGCAUGUCAUAAGACAUGAGGAUCACCCAUGUGGUUAAGAUGGCA” the same measures were 335 nM and 12.4 nM. In the case of “GUCAGCUCGUGAGGAUAUACAUCACUGCUUCGGCAGUGUAUUAAGACAACAUGAGGAUCACCCAUGUAGAAGGCACGAGCUGAU”, the “apparent Kd” value under setting [3] was found to be 16.9 nM and the “apparent Kd” value under setting [4] worked out at 20.4 nM.

Regarding “CGCUGUCACGCAGGAUAUGCAUUGGAUUACAAUGCAGAAGGGCGAUCACAUGAGGAUCACCCAUGUGUAGACAGUGAAGAAGAG”, the “apparent Kd” value runs as follows: under setting [1], 728 nM; under setting [2], 47.1 nM.
